Molecules are shown by their SMILES.

human serum albumin (HSA), sequence (P02768 25-609): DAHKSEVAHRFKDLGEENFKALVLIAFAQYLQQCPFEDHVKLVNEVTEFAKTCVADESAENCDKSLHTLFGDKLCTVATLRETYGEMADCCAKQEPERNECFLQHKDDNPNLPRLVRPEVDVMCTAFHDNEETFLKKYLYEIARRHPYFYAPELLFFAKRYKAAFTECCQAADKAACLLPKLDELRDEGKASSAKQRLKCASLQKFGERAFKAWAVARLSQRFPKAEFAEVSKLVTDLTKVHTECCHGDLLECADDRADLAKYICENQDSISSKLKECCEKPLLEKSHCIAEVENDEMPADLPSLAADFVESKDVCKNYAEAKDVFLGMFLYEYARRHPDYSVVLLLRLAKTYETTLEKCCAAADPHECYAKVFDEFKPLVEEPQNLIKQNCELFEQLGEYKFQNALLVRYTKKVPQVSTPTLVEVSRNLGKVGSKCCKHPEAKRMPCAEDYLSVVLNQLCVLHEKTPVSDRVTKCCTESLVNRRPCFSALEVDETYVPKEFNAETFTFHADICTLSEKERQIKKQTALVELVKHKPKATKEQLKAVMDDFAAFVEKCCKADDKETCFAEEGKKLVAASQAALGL

This assay has as its target human serum albumin (HSA) (Homo sapiens, UniProt P02768). The assay can be described thus: frontal analysis, high-performance affinity chromatography on immobilized HSA. In kind it is binding. The method in brief: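 Fatty-acid-free HSA immobilized by Schiff base on diol silica (40 (± 2) mg HSA/g silica), packed in a 5 cm × 2.1 mm i.d. column. A column without HSA corrected for non-specific binding. Test compound (0.5 µM to 30 µM) in pH 7.4, 0.067 M potassium phosphate was applied at 0.5 mL/min, 37°C, until plateau. Detection at 260 nm; mean breakthrough times were used.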
As for `CC(=O)c1c[nH]c2ccccc12` [3-Acetylindole], binding was characterised by a dissociation constant (Kd) of 12.8 µM. The same measure for `Cc1c[nH]c2ccccc12` [3-Methylindole]: 18.9 µM. The same measure for `O=C(O)CCCc1c[nH]c2ccccc12` [Indole-3-butyric acid]: 1.03 µM; for `OCc1c[nH]c2ccccc12` [Indole-3-methanol]: 8.33 µM.

With `O=C(O)CCc1c[nH]c2ccccc12` [Indole-3-propionic acid], the Kd (commonly a measure of binding affinity in units of concentration) was 9.09 µM.
